Assay [1] addresses T1, PvENT1 (Plasmodium vivax, UniProt A5K8B0).
T1 sequence (A5K8B0 1-416): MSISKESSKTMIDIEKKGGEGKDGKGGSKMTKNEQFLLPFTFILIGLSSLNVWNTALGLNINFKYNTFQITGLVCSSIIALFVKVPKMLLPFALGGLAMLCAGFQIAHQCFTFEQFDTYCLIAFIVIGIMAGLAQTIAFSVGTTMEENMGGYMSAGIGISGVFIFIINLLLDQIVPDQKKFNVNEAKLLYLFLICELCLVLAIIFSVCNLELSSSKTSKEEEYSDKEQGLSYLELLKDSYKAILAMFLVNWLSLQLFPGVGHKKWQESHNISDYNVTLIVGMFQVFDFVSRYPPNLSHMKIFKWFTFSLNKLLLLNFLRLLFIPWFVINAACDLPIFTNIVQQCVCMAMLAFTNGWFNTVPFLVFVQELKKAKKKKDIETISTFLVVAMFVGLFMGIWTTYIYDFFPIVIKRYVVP
Nature of the assay: Inhibition of [3H]uridine uptake into PvENT1-expressing yeast. The class given is cell-based. As to conditions: for fold lower IC50 of PvENT1 than PfENT1: PvENT1 vs PfENT1.

The target in assay [2] is T1, PvENT1. Nature of the assay: Inhibition of [3H]adenosine uptake into PvENT1-expressing yeast. The class given is cell-based.
Assay [3] concerns empty vector (EV) purine auxotrophic yeast. Description: Growth of empty vector. The class given is cell-based, Saccharomyces cerevisiae. The gist of the method:
(§1)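 Yeast strain was MATa his3Δ1 leu2Δ0 met15Δ0 ura3Δ0 fui1Δ::KanMX4 ade2Δ::hphNT1 carrying pCM189 (empty or PvENT1). Cells grown to mid-log in SDM-adenine were washed three times in water, diluted to 4 × 10^6 cells/mL, and added 1:1 to adenine or adenosine serially diluted in 2× purine-free SDM.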

For assay [4], the system named is PvENT1-expressing purine auxotrophic yeast. Nature of the assay: Growth of PvENT1-expressing purine auxotrophic yeast with a sole purine source. The class given is cell-based. As to conditions: Saccharomyces cerevisiae, read-out: growth EC50. The gist of the method:
as §1

Assay [5] deals with PfENT1. The conditions noted are these: read-out: PfENT1 IC50; ref Riegelhaupt et al., 2010a; cited from earlier work.
For assay [6], the system named is hENT1. As to conditions: ref Griffiths et al., 1997, Baldwin et al., 2004, cited from earlier work.
Where [7] appears, read: IC50 for inhibition of [^3H]Adenosine by indicated pyrimidine, 50 nM [3H]adenosine, 15 min, PvENT1-expressing yeast, mean ± SD.
[8] abbreviates: [^3H]Adenosine uptake inhibition IC50, hENT1 inhibitors and toxic purine analogs, 50 nM [3H]adenosine, concentrations up to 20 mM, mean ± SD, n = 3.
Setting [9] is: IC50 for inhibition of [^3H]Uridine by indicated purine, 250 nM [3H]uridine, 15 min, PvENT1-expressing yeast, mean ± SD.
[10] abbreviates: IC50 for inhibition of [^3H]substrate uptake by the indicated purine, WT, Table 4, WT PvENT1, radiolabel [3H]adenosine (#).
Where [11] appears, read: hENT1 inhibitors and toxic purine analogs, 50 nM [3H]adenosine, concentrations up to 20 mM, mean ± SD, n = 3.
Where [12] appears, read: read-out: [^3H]Adenosine uptake inhibition IC50, hENT1 inhibitors and toxic purine analogs, 50 nM [3H]adenosine, concentrations up to 20 mM, mean ± SD, n = 3.

Each structure is given as a SMILES string. Where “and” joins values, the source holds several entries; their conditions need not be identical. Identical values can stand only once. Entries after “also recorded” stand apart in the source; their conditions may differ.

Broadly, the IC50 is the concentration that gives 50% inhibition. `Nc1nc2c(ncn2[C@H]2C[C@H](O)[C@@H](CO)O2)c(=O)[nH]1` [2-deoxyguanosine]: the IC50 in assay [1] (read-out: IC50 for inhibition of [^3H]Uridine by indicated purine, 250 nM [3H]uridine, 15 min, PvENT1-expressing yeast, mean ± SD) amounted to 20.5 ± 4.8 µM.
For `O=c1[nH]c(=O)n([C@@H]2O[C@H](CO)[C@@H](O)[C@H]2O)cc1F` [5-Fluorouridine (5-FUrd), 5-Fluorouridine], the IC50 in assay [2] (setting [7]) is 1770 ± 302 µM; in assay [2] (IC50 for inhibition of [^3H]adenosine uptake, 50 nM [3H]adenosine), 1700 µM.
For `Sc1ncnc2nc[nH]c12` [6-mercaptopurine], in assay [2] (setting [8]), the IC50 is 160 µM and 158 µM.
One may read the EC50 as the concentration giving half of the maximal effect. `Nc1ncnc2[nH]cnc12` [Adenine]: the concentration giving a half-maximal response (EC50) was determined as 39 ± 2 µM in assay [3] (Saccharomyces cerevisiae, read-out: growth EC50) and 27 ± 2 µM in assay [4]. For the same compound, in assay [1] (setting [9]), half-maximal inhibition (IC50) was put at 1430 ± 736 µM. Further, the “IC50 of nucleobase relative to the corresponding nucleoside” value in assay [1] (PvENT1-expressing yeast) was “one order of magnitude higher”.
As for `Nc1ncnc2c1ncn2[C@@H]1O[C@H](CO)[C@@H](O)[C@H]1O` [Adenosine], the IC50 is approximately 650 µM in assay [5]; 142 ± 34 µM in assay [1] (setting [9]); 167 ± 52 µM in assay [1] (IC50 for inhibition of [^3H]substrate uptake by the indicated purine, WT, Table 4, WT PvENT1, radiolabel [3H]uridine). Besides, the “growth EC50” value in assay [3] (EV yeast, liquid media, sole purine source) is “failed to grow”. In addition, in assay [1], the “fold lower IC50 of PvENT1 than PfENT1” value is reported as 4–5 fold. The 50% effective concentration (EC50) in assay [4] came to 394 ± 85 µM.
For `Nc1cc[nH]c(=O)n1` [Cytosine], inhibition in assay [2] (setting [7]) was half-maximal at 6140 ± 1030 µM (IC50). For the same compound, in assay [2] ([3H]adenosine uptake for pyrimidines), the “effect on radiolabel uptake into PvENT1-expressing yeast (in words)” value is listed as “slight inhibition”.
In the case of `OCCN(CCO)c1nc(N2CCCCC2)c2nc(N(CCO)CCO)nc(N3CCCCC3)c2n1` [Dipyridamole, dipyridamole], the “concentration range inhibiting hENT1” value in assay [6] was 5 to 20 nM. The “PvENT1 IC50 relative to hENT1” value in assay [2] (PvENT1 vs human ENT1) is 1000 fold. In addition, in assay [2] (setting [8]), the IC50 was ~40 µM and 40 µM.
Turning to `Nc1nc2nc[nH]c2c(=O)[nH]1` [Guanine], in assay [1] (setting [9]), the half-inhibitory concentration (IC50) is 6340 ± 2950 µM.
On the same count and under the same terms, next, `Nc1nc2c(ncn2[C@@H]2O[C@H](CO)[C@@H](O)[C@H]2O)c(=O)[nH]1` [Guanosine]: 14.9 ± 1.4 µM.
As to `O=c1[nH]cnc2nc[nH]c12` [Hypoxanthine], the concentration for half-maximal inhibition (IC50) in assay [5] was approximately 480 µM; in assay [2] (setting [10]), 141 ± 24 µM; in assay [1] (setting [9]), 99 ± 30 µM. For the same compound, in assay [1], the “fold lower IC50 of PvENT1 than PfENT1” value is recorded as 4–5 fold.
For the compound `OC[C@H]1O[C@@H](n2cnc3c(O)ncnc32)[C@H](O)[C@@H]1O` [Inosine], the IC50 in assay [2] (setting [10]) amounted to 5 ± 4 µM; in assay [1] (setting [9]) it was 3.8 ± 1.4 µM.
In the case of `O=[N+]([O-])c1ccc(CSc2ncnc3c2ncn3C2OC(CO)C(O)C2O)cc1` (stereo not drawn) [NBMPR, 4-nitrobenzylthioinosine], the “concentrations inhibiting hENT1” value in assay [6] (in words) is recorded as “sub-nanomolar”. Moreover, the “[^3H]Adenosine uptake inhibition IC50” value in assay [2] (setting [11]) is listed as “did not inhibit; also recorded: not sensitive”; in assay [2] (hENT1 inhibitors and toxic purine analogs, 50 nM [3H]adenosine, concentrations up to 20 mM, mean ± SD, n = 3, listed as 4-nitrobenzylthioinosine (NBMPR)), “no effect”. In assay [2] (setting [12]), the IC50 is more than 20000 µM.
In assay [2] (setting [7]), `Cc1cn([C@H]2C[C@H](O)[C@@H](CO)O2)c(=O)[nH]c1=O` [Thymidine] showed a half-maximal inhibitory concentration (IC50) of 183 ± 53 µM.
The same measure, in the same setting: next, `Cc1c[nH]c(=O)[nH]c1=O` [Thymine]: 564 ± 145 µM.
As to `Nc1ncnc2c1ccn2[C@@H]1O[C@H](CO)[C@@H](O)[C@H]1O` [Tubercidin, tubercidin (7-deaza-adenosine)], in assay [2] (setting [11]), the “[^3H]Adenosine uptake inhibition IC50” value is “failed to inhibit”. Further, the half-inhibitory concentration (IC50) in assay [2] (setting [12]) is more than 20000 µM.
`O=c1cc[nH]c(=O)[nH]1` [Uracil] showed an IC50 in assay [2] (setting [7]) of 3390 ± 1170 µM.
With `O=c1ccn([C@@H]2O[C@H](CO)[C@@H](O)[C@H]2O)c(=O)[nH]1` [Uridine], the 50% inhibitory concentration (IC50) in assay [2] (setting [7]) was 1730 ± 809 µM.
On to `O=c1[nH]c(=O)c2[nH]cnc2[nH]1` [Xanthine], for which the IC50 in assay [1] (setting [9]) was 2550 ± 189 µM.
For the compound `O=c1[nH]c(=O)c2ncn([C@@H]3O[C@H](CO)[C@@H](O)[C@H]3O)c2[nH]1` [Xanthosine], half-maximal inhibition in assay [1] (setting [9]) (IC50) required 4310 ± 2870 µM.

Values taken from PMC4706624 (International Journal for Parasitology: Drugs and Drug …, 2015).
